Assay results reported in ChEMBL document CHEMBL5724801, “EUbOPEN Chemogenomics Library - Multiplex” (2024).
Where “and” joins values, the source holds several entries; their conditions need not be identical. Equal values may be shown once.

test system: Fibroblast; assay: Multiplex assay against human fibroblast; type: toxicity, cell-based; details: 12 h, 1 µM, compound concentration 1 uM
Method in brief: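 Hoechst33342, BioTracker Green Microtubule Cytoskeleton Dye, MitoTracker Red and Annexin V Alexa Fluor 680 were added to live cells at seeding, and imaging on a CQ1 microscope at 37°C and 5% CO2 followed compound addition. Gating by CellPathfinder machine learning separated cells into Hoechst high-intensity objects or normal cells, then normal cells into healthy, pyknosed or fragmented nuclei, then pyknosed cells into mitotic or apoptotic. Per cents of healthy-nucleus cells are reported for the tubulin, mitochondrial-mass and membrane-permeability phenotypes.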

**Q.** What does the source list for C=C(C)[C@H]1CN[C@H](C(=O)O)[C@H]1CC(=O)O [KAINIC ACID]?
**A.** Population Fragmented Nuclei (%): 7.74% and 5.42%; Population Healthy Nuclei (%): 70.97% and 80.83%; Population Hoechst High Intensity Objects (%): 0%; Population Membrane Permeable-Phenotype (%): 7.27% and 2.58%; Population Mitochondria Different-Phenotype (%): 7.27% and 10.31%; Population Mitotic Cells (%): 93.94% and 72.73%; Population Normal (%): 100%; Population Pyknosed Nuclei (%): 21.29% and 13.75%; Population Tubulin-Different-Phenotype (%): 10% and 19.07%; Total Cell Count: 155 and 240

**Q.** Which results are given for Cc1ccc(C(C)(O)c2nc3ccccc3s2)c(C)c1 (configuration not stated)?
**A.** Population Apoptotic (%): 50% and 44%; Population Fragmented Nuclei (%): 8% and 22%; Population Healthy Nuclei (%): 78% and 48%; Population Hoechst High Intensity Objects (%): 0% and 5%; Population Membrane Permeable-Phenotype (%): 0% and 3%; Population Mitochondria Different-Phenotype (%): 5% and 6%; Population Mitotic Cells (%): 50% and 56%; Population Normal (%): 99% and 95%; Population Pyknosed Nuclei (%): 12% and 29%; Population Tubulin-Different-Phenotype (%): 29% and 36%; Total Cell Count: 125 and 180

same assay, conditions: 12 h, 10 µM, compound concentration 10 uM

**Q.** Which results are given for C=C(C)[C@H]1CN[C@H](C(=O)O)[C@H]1CC(=O)O [KAINIC ACID]?
**A.** Population Apoptotic (%): 8.57% and 22.92%; Population Fragmented Nuclei (%): 7.35% and 3.47%; Population Healthy Nuclei (%): 75.49% and 77.99%; Population Hoechst High Intensity Objects (%): 0%; Population Membrane Permeable-Phenotype (%): 5.19% and 2.97%; Population Mitochondria Different-Phenotype (%): 6.49% and 10.89%; Population Mitotic Cells (%): 91.43% and 77.08%; Population Normal (%): 100%; Population Pyknosed Nuclei (%): 17.16% and 18.53%; Population Tubulin-Different-Phenotype (%): 11.04% and 20.3%; Total Cell Count: 204 and 259

**Q.** What does the source list for Cc1ccc(C(C)(O)c2nc3ccccc3s2)c(C)c1 (configuration not stated)?
**A.** Population Apoptotic (%): 44% and 22%; Population Fragmented Nuclei (%): 11% and 31%; Population Healthy Nuclei (%): 72% and 43%; Population Hoechst High Intensity Objects (%): 1% and 7%; Population Membrane Permeable-Phenotype (%): 0% and 15%; Population Mitochondria Different-Phenotype (%): 5% and 6%; Population Mitotic Cells (%): 56% and 77%; Population Normal (%): 98% and 92%; Population Pyknosed Nuclei (%): 16% and 25%; Population Tubulin-Different-Phenotype (%): 24% and 60%; Total Cell Count: 153 and 149

same assay, conditions: 24 h, 1 µM, compound concentration 1 uM

**Q.** With C=C(C)[C@H]1CN[C@H](C(=O)O)[C@H]1CC(=O)O [KAINIC ACID] as the molecule, how does the “Population Apoptotic (%)” value read?
**A.** 13.51% and 31.58%

**Q.** What about the “Population Fragmented Nuclei (%)” value of the same molecule?
**A.** 7.78% and 7.44%

**Q.** And the “Population Healthy Nuclei (%)” value?
**A.** 71.67% and 84.71%

**Q.** What about the “Population Hoechst High Intensity Objects (%)” value of the same molecule?
**A.** 0%

**Q.** What about the “Population Membrane Permeable-Phenotype (%)” value of the same molecule?
**A.** 3.88% and 1.46%

**Q.** And the “Population Mitochondria Different-Phenotype (%)” value?
**A.** 0.78% and 5.37%

**Q.** And the “Population Mitotic Cells (%)” value?
**A.** 86.49% and 68.42%

**Q.** And the “Population Normal (%)” value?
**A.** 100%

**Q.** And the “Population Pyknosed Nuclei (%)” value?
**A.** 20.56% and 7.85%

**Q.** And the “Total Cell Count” value?
**A.** 180 and 242

**Q.** With Cc1ccc(C(C)(O)c2nc3ccccc3s2)c(C)c1 (configuration not stated) as the molecule, how does the “Population Apoptotic (%)” value read?
**A.** 31% and 47%

**Q.** What about the “Population Fragmented Nuclei (%)” value of the same molecule?
**A.** 13% and 25%

**Q.** And the “Population Healthy Nuclei (%)” value?
**A.** 73% and 54%

**Q.** What about the “Population Hoechst High Intensity Objects (%)” value of the same molecule?
**A.** 0% and 5%

**Q.** And the “Population Membrane Permeable-Phenotype (%)” value?
**A.** 2% and 11%

**Q.** What about the “Population Mitochondria Different-Phenotype (%)” value of the same molecule?
**A.** 7% and 5%

**Q.** What about the “Population Mitotic Cells (%)” value of the same molecule?
**A.** 68% and 52%

**Q.** What about the “Population Normal (%)” value of the same molecule?
**A.** 99% and 94%

**Q.** And the “Population Pyknosed Nuclei (%)” value?
**A.** 13% and 20%

**Q.** What about the “Population Tubulin-Different-Phenotype (%)” value of the same molecule?
**A.** 22% and 43%

**Q.** What about the “Total Cell Count” value of the same molecule?
**A.** 139 and 173

same assay, conditions: 24 h, 10 µM, compound concentration 10 uM

**Q.** Which results are given for C=C(C)[C@H]1CN[C@H](C(=O)O)[C@H]1CC(=O)O [KAINIC ACID]?
**A.** Population Apoptotic (%): 5.41% and 14.29%; Population Fragmented Nuclei (%): 8.53% and 4.49%; Population Healthy Nuclei (%): 73.93% and 85.02%; Population Hoechst High Intensity Objects (%): 0%; Population Membrane Permeable-Phenotype (%): 8.33% and 2.64%; Population Mitochondria Different-Phenotype (%): 4.49% and 3.52%; Population Mitotic Cells (%): 94.59% and 85.71%; Population Normal (%): 100%; Population Pyknosed Nuclei (%): 17.54% and 10.49%; Population Tubulin-Different-Phenotype (%): 17.31% and 18.5%; Total Cell Count: 211 and 267

**Q.** Which “Population Apoptotic (%)” value does the source give for Cc1ccc(C(C)(O)c2nc3ccccc3s2)c(C)c1 (configuration not stated) here?
**A.** 55% and 38%

**Q.** What about the “Population Fragmented Nuclei (%)” value of the same molecule?
**A.** 13% and 27%

**Q.** And the “Population Healthy Nuclei (%)” value?
**A.** 74% and 46%

**Q.** What about the “Population Hoechst High Intensity Objects (%)” value of the same molecule?
**A.** 4% and 6%

**Q.** What about the “Population Membrane Permeable-Phenotype (%)” value of the same molecule?
**A.** 3% and 12%

**Q.** And the “Population Mitochondria Different-Phenotype (%)” value?
**A.** 6% and 9%

**Q.** What about the “Population Mitotic Cells (%)” value of the same molecule?
**A.** 44% and 61%

**Q.** What about the “Population Normal (%)” value of the same molecule?
**A.** 95% and 93%

**Q.** And the “Population Pyknosed Nuclei (%)” value?
**A.** 12% and 25%

**Q.** What about the “Population Tubulin-Different-Phenotype (%)” value of the same molecule?
**A.** 24% and 61%

**Q.** What about the “Total Cell Count” value of the same molecule?
**A.** 152 and 143

same assay, conditions: 48 h, 1 µM, compound concentration 1 uM

**Q.** C=C(C)[C@H]1CN[C@H](C(=O)O)[C@H]1CC(=O)O [KAINIC ACID] was tested. Which “Population Apoptotic (%)” value did it give?
**A.** 0% and 25%

**Q.** What about the “Population Fragmented Nuclei (%)” value of the same molecule?
**A.** 7.94% and 4.31%

**Q.** What about the “Population Healthy Nuclei (%)” value of the same molecule?
**A.** 88.89% and 87.84%

**Q.** What about the “Population Hoechst High Intensity Objects (%)” value of the same molecule?
**A.** 0%

**Q.** What about the “Population Membrane Permeable-Phenotype (%)” value of the same molecule?
**A.** 0.6% and 1.34%

**Q.** And the “Population Mitochondria Different-Phenotype (%)” value?
**A.** 15.48% and 5.36%

**Q.** And the “Population Mitotic Cells (%)” value?
**A.** 100% and 75%

**Q.** What about the “Population Normal (%)” value of the same molecule?
**A.** 100%

**Q.** What about the “Population Pyknosed Nuclei (%)” value of the same molecule?
**A.** 3.17% and 7.84%

**Q.** What about the “Total Cell Count” value of the same molecule?
**A.** 189 and 255

**Q.** With Cc1ccc(C(C)(O)c2nc3ccccc3s2)c(C)c1 (configuration not stated) as the molecule, how does the “Population Apoptotic (%)” value read?
**A.** 33% and 50%

**Q.** What about the “Population Fragmented Nuclei (%)” value of the same molecule?
**A.** 16% and 28%

**Q.** And the “Population Healthy Nuclei (%)” value?
**A.** 73% and 57%

**Q.** And the “Population Hoechst High Intensity Objects (%)” value?
**A.** 4% and 3%

**Q.** And the “Population Membrane Permeable-Phenotype (%)” value?
**A.** 0% and 5%

**Q.** And the “Population Mitochondria Different-Phenotype (%)” value?
**A.** 3% and 6%

**Q.** And the “Population Mitotic Cells (%)” value?
**A.** 66% and 50%

**Q.** And the “Population Normal (%)” value?
**A.** 95% and 96%

**Q.** And the “Population Pyknosed Nuclei (%)” value?
**A.** 9% and 14%

**Q.** What about the “Population Tubulin-Different-Phenotype (%)” value of the same molecule?
**A.** 16% and 39%

**Q.** And the “Total Cell Count” value?
**A.** 129 and 174

same assay, conditions: 48 h, 10 µM, compound concentration 10 uM

**Q.** C=C(C)[C@H]1CN[C@H](C(=O)O)[C@H]1CC(=O)O [KAINIC ACID] was tested. Which “Population Apoptotic (%)” value did it give?
**A.** 36.36% and 23.53%

**Q.** And the “Population Fragmented Nuclei (%)” value?
**A.** 9.7% and 6.92%

**Q.** What about the “Population Healthy Nuclei (%)” value of the same molecule?
**A.** 85.65% and 86.54%

**Q.** And the “Population Hoechst High Intensity Objects (%)” value?
**A.** 0%

**Q.** And the “Population Membrane Permeable-Phenotype (%)” value?
**A.** 2.96% and 2.22%

**Q.** And the “Population Mitotic Cells (%)” value?
**A.** 63.64% and 76.47%

**Q.** What about the “Population Normal (%)” value of the same molecule?
**A.** 100%

**Q.** What about the “Population Pyknosed Nuclei (%)” value of the same molecule?
**A.** 4.64% and 6.54%

**Q.** What about the “Total Cell Count” value of the same molecule?
**A.** 237 and 260

**Q.** How did the “Population Apoptotic (%)” value turn out when Cc1ccc(C(C)(O)c2nc3ccccc3s2)c(C)c1 (configuration not stated) was run?
**A.** 53% and 43%

**Q.** And the “Population Fragmented Nuclei (%)” value?
**A.** 22% and 34%

**Q.** And the “Population Healthy Nuclei (%)” value?
**A.** 68% and 53%

**Q.** What about the “Population Hoechst High Intensity Objects (%)” value of the same molecule?
**A.** 7%

**Q.** What about the “Population Membrane Permeable-Phenotype (%)” value of the same molecule?
**A.** 2% and 7%

**Q.** And the “Population Mitochondria Different-Phenotype (%)” value?
**A.** 6% and 7%

**Q.** What about the “Population Mitotic Cells (%)” value of the same molecule?
**A.** 46% and 56%

**Q.** What about the “Population Normal (%)” value of the same molecule?
**A.** 92%

**Q.** What about the “Population Pyknosed Nuclei (%)” value of the same molecule?
**A.** 9% and 12%

**Q.** And the “Population Tubulin-Different-Phenotype (%)” value?
**A.** 27% and 64%

**Q.** And the “Total Cell Count” value?
**A.** 156 and 143
